Consider three molecules from ChEMBL document CHEMBL4334422, “Toxicities and beneficial protection of H2S donors based on nonsteroidal anti-inflammatory drugs” (Medchemcomm, 2019).

Series [1] concerns Rattus norvegicus. The series is described as follows: Cardioprotective activity in SHR rat assessed as change in muscle fiber mitochondria at 10 mg/kg, ip administered for 14 days by TEM analysis. The format is functional, organism-based. Put shortly: (§1)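 SHRs were given 10 mg·kg⁻¹ intraperitoneally per day for 14 consecutive days, with an ibuprofen comparator and a normal control. Myocardial tissue was then removed. Sections were HE-stained for light microscopy and also examined by transmission electron microscopy at 6000, 10000 and 20000-fold.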

For series [2], the system named is Rattus norvegicus. The series is described as follows: Antihypertensive activity in ip dosed spontaneously hypertensive Wistar kyoto rat assessed as reduction in systolic arterial pressure administered for 6 hrs and measured every 30 mins post treatment by tail-cuff method. The format is functional, organism-based. The gist of the method: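 Male SHRs (8 weeks, 300 ± 25 g; 6 per group), given compound intraperitoneally once daily at 8 am in 0.5% (w/v) sodium carboxymethyl cellulose/DMSO 3/1 (v/v), 2 mL·kg⁻¹. Vehicle-treated SHR and WKY controls. SBP, DBP and heart rate were measured by tail-cuff on awake, restrained rats before dosing, then every 30 min for 6 h. Values are mean ± SD of four independent experiments.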

Series [3] relates to H9c2. Kind of series: Cytoprotective activity against H2O2-induced toxicity in rat H9c2 cells assessed as reduction in cell de-fromation at 10 to 80 uM pretreated with compound followed by H2O2 addition and measured after 1 to 8 hrs by giemsa staining based microscopic method. The format is functional. The gist of the method: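 H9c2 cells were injured with H₂O₂ (400 µM) for 1, 4 or 8 h to give light, medium and heavy damage, in the presence of compound at 10–80 µM. Acetaminophen or ibuprofen served as controls. Viability was measured as mean ± SD of three experiments. SOD and MDA contents were measured as mean ± SD of four experiments. Morphology was assessed by Giemsa staining under light microscopy.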

The test system of series [4] is Rattus norvegicus. Kind of series: Cardioprotective activity in SHR rat assessed as change in muscle fiber nature at 10 mg/kg, ip administered for 14 days by TEM analysis. The format is functional, organism-based. The gist of the method:
as §1

Series [5] in a line: Toxicity in Wistar kyoto rat assessed as swollen renal cells at 10 mg/kg, ip administered for 14 days by H and E staining based assay. The format is organism-based. The following applies: in vivo, 336 h. Put shortly: (§2)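 WKY rats were dosed intraperitoneally at 10 mg/kg daily for 14 days, using the 10% 1,3-propanediol vehicle, with a vehicle control group. Liver and kidney were collected and fixed immediately in 4% glutaraldehyde. Sections were stained with haematoxylin and eosin and scored for structural change under light microscopy.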

Series [6] in a line: Toxicity in Wistar kyoto rat assessed as visible gaps in kidney tissue at 10 mg/kg, ip administered for 14 days by H and E staining based assay. The format is organism-based. The conditions noted are these: in vivo, 336 h. The gist of the method: as §2
Series [7] can be described thus: Toxicity in Wistar kyoto rat assessed as necrosis in renal tubular epithelial cells at 10 mg/kg, ip administered for 14 days by H and E staining based assay. Format: organism-based. The following applies: in vivo, 336 h. Put shortly: as §2
Series [8] can be described thus: Toxicity in Wistar kyoto rat assessed as swollen proximal convoluted tubule cells at 10 mg/kg, ip administered for 14 days by H and E staining based assay. The following applies: in vivo, 336 h. Format: organism-based. The gist of the method:
as §2

The nature of series [9]: Toxicity in Wistar kyoto rat assessed as a large amount of exudation in glomerulus at 10 mg/kg, ip administered for 14 days by TEM assay. Format: organism-based. The conditions noted are these: in vivo, 336 h. The gist of the method: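 WKY rats were given 10 mg·kg⁻¹ intraperitoneally daily for 14 days, with vehicle-treated controls. Liver and kidney were collected and fixed in 4% glutaraldehyde. Tissue was examined after HE staining by light microscopy and by transmission electron microscopy at 6000, 10000 and 20000-fold.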

SMILES strings stand for the structures. Active and inactive are the calls of the source. The calls are words filed in the database; no cut-off is given here.

For `CC(=O)Nc1ccc(OC(=O)CCCCC2CCSS2)cc1` (centres undefined), the outcome in series [1], in [3] and in series [4] was Active. For the same molecule, the Activity result in series [2] was “Dose-dependent effect”.
For `CC(C)Cc1ccc(C(C)C(=O)Oc2ccc(-c3cc(=S)ss3)cc2)cc1` (centres undefined), in series [5], the Activity entry was “Toxic”.
Consider `CC(C)Cc1ccc(C(C)C(=O)Oc2ccc(C(N)=S)cc2)cc1` (centres undefined), for which the Activity result in series [6], in series [7], in series [8] and in series [9] was “Toxic” in each case.
